Laboratory results from ChEMBL document CHEMBL1154922, “Rapid P1 SAR of brain penetrant tertiary carbinamine derived BACE inhibitors” (Bioorg Med Chem Lett, 2010).
Active and inactive are the calls of the source. The rule behind the calls is not given here.

Assays:
[1] = target: Beta-secretase 1 (Homo sapiens) (UniProt P56817); assay: Inhibition of BACE1-mediated production of secreted beta-secretase amino terminal fragment
Outline: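 Cell-based sAPP_NF assay: cells express APP carrying the NF mutation, and secreted sAPP is the read-out. IC50 is given as mean ± deviation.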

[2] = target: Beta-secretase 1 (Homo sapiens) (UniProt P56817); assay: Inhibition of BACE1 at pH 6.5
Outline: (§1)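 Enzymatic BACE-1 inhibition assay run at the pH given in each line. Potency is reported as the inflection point (IP), in nM.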

[3] = test system: Rhesus monkey; assay: Reduction in CSF amyloid beta40 level in cisterna magna ported Rhesus monkey at 15 mg/kg, po co-administered with CYP inhibitor ritonavir 10 mg/kg, po measured after 24 hrs by sandwich ELISA; assay type: functional, organism-based; conditions: Macaca mulatta
[4] = Partition coefficient, log P of the compound; assay type: physicochemical; conditions: octanol/water
[5] = Plasma concentration in Rhesus monkey at 15 mg/kg, po co-administered with CYP inhibitor ritonavir 10 mg/kg, po after 4 hrs; assay type: ADME, organism-based, Macaca mulatta
Outline: (§2)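 In a satellite PK experiment, rhesus monkeys (n = 3) received the test article at the stated dose together with 10 mpk ritonavir. Plasma levels (µM) were measured at 4 h and 24 h and averaged with standard deviations. Values below the limit of quantitation are marked BLQ.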

[6] = test system: Rhesus monkey; assay: Reduction in CSF amyloid beta40 level in cisterna magna ported Rhesus monkey at 15 mg/kg, po co-administered with CYP inhibitor ritonavir 10 mg/kg, po measured after 4 hrs by sandwich ELISA; assay type: functional, organism-based; conditions: Macaca mulatta
[7] = Plasma concentration in Rhesus monkey at 15 mg/kg, po co-administered with CYP inhibitor ritonavir 10 mg/kg, po after 24 hrs; assay type: ADME, organism-based, Macaca mulatta; outline: as §2
[8] = target: Beta-secretase 1 (Homo sapiens) (UniProt P56817); assay: Inhibition of BACE1 at pH 4.5; outline: as §1
[9] = test system: Rhesus monkey; assay: Reduction in CSF soluble APPbeta level in cisterna magna ported Rhesus monkey at 15 mg/kg, po co-administered with CYP inhibitor ritonavir 10 mg/kg, po measured after 4 hrs by sandwich ELISA; conditions: Macaca mulatta
[10] = target: ATP-dependent translocase ABCB1 (Homo sapiens, UniProt P08183); assay: Inhibition of human P-glycoprotein assessed as PGP ratio
Chain of ATP-dependent translocase ABCB1 (P08183 whole entry): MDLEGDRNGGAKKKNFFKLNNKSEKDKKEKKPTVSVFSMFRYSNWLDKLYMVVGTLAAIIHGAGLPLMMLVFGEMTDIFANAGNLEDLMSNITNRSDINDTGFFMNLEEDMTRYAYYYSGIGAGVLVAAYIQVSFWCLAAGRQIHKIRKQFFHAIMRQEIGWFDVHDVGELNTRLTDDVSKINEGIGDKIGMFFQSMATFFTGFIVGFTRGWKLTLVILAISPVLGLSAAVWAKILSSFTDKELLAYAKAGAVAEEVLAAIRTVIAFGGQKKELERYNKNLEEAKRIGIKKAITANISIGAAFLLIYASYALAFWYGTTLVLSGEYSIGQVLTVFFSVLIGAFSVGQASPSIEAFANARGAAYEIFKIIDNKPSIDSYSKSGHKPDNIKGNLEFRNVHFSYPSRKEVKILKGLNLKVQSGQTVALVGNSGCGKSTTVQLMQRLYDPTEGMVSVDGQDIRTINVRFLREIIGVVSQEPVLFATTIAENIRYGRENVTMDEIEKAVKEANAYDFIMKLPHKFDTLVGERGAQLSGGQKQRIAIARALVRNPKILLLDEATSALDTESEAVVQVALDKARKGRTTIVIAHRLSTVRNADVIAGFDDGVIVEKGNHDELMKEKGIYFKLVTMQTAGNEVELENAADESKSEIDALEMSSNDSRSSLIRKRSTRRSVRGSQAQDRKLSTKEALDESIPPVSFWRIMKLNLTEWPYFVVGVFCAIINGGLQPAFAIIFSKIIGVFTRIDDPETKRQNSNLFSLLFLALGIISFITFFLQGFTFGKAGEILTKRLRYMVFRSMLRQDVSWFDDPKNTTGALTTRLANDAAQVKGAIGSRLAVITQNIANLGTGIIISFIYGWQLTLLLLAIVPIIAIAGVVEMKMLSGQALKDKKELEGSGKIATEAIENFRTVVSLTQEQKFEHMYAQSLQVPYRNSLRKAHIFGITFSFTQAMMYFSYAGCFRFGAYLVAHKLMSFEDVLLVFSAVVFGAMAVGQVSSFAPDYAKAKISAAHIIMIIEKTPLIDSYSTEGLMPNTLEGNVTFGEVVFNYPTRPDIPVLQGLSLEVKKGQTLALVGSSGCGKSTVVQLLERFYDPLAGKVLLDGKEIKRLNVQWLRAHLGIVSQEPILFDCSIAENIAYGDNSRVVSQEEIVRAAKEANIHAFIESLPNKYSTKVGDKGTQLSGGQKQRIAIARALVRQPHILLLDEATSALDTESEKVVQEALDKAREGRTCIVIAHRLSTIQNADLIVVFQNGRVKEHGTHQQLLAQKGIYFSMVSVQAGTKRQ

[11] = species on record: Mus musculus; assay: Inhibition of mouse P-glycoprotein assessed as PGP ratio
[12] = Ratio of drug level in brain to plasma in transgenic mouse at 30 mg/kg, ip; conditions: brain and plasma
[13] = test system: Rhesus monkey; assay: Reduction in CSF amyloid beta42 level in cisterna magna ported Rhesus monkey at 15 mg/kg, po co-administered with CYP inhibitor ritonavir 10 mg/kg, po measured after 4 hrs by sandwich ELISA; conditions: Macaca mulatta
[14] = test system: Rhesus monkey; assay: Reduction in CSF soluble APPbeta level in cisterna magna ported Rhesus monkey at 15 mg/kg, po co-administered with CYP inhibitor ritonavir 10 mg/kg, po measured after 4 hrs by sandwich ELISA; assay type: functional, organism-based; conditions: Macaca mulatta
[15] = test system: Rhesus monkey; assay: Plasma concentration in Rhesus monkey at 5 mg/kg, po co-administered with CYP inhibitor ritonavir 10 mg/kg, po after 24 hrs; assay type: ADME, organism-based, Macaca mulatta; conditions: in vivo, BLD = below limit of detection; outline: as §2
[16] = test system: Rhesus monkey; assay: Reduction in CSF amyloid beta42 level in cisterna magna ported Rhesus monkey at 15 mg/kg, po co-administered with CYP inhibitor ritonavir 10 mg/kg, po measured after 4 hrs by sandwich ELISA; assay type: functional, organism-based; conditions: Macaca mulatta
[17] = test system: Rhesus monkey; assay: Reduction in CSF amyloid beta40 level in cisterna magna ported Rhesus monkey at 5 mg/kg, po co-administered with CYP inhibitor ritonavir 10 mg/kg, po measured after 4 hrs by sandwich ELISA; assay type: functional, organism-based; conditions: Macaca mulatta
[18] = Plasma concentration in Rhesus monkey at 5 mg/kg, po co-administered with CYP inhibitor ritonavir 10 mg/kg, po after 4 hrs; assay type: ADME, organism-based, Macaca mulatta; outline: as §2

Chain of Beta-secretase 1 (Homo sapiens) (P56817 whole entry, the tested form may be a part): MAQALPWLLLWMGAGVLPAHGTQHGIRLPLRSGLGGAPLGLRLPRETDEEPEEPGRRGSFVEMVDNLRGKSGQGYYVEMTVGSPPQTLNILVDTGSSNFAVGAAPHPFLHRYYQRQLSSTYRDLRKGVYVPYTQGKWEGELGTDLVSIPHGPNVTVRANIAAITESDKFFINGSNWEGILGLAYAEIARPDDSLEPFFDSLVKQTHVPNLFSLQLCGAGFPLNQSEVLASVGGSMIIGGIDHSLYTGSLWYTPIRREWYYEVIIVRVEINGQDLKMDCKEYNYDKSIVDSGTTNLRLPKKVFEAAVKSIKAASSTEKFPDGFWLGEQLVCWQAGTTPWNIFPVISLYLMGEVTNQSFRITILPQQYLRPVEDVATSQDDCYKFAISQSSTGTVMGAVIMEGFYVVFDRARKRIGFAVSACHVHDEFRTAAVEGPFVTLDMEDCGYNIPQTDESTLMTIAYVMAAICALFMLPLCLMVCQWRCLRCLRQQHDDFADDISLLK

SMILES | IP [1] [nM] | IP [2] [nM] | other results
COCCN(C[C@H]1C[C@@H]1C)c1cc(-c2nnc([C@](C)(N)Cc3ccoc3)o2)c(Cl)c(N(C)S(C)(=O)=O)n1 | 1930 | 142 | –
COCCN(C[C@H]1C[C@@H]1C)c1cc(-c2nnc([C@](C)(N)Cc3ccccc3)o2)c(Cl)c(N(C)S(C)(=O)=O)n1 | 46 | 5 | Activity [3]: Active; logP [4]: > 3.2; concentration at 4 h [5]: 3360 nM; Activity [6]: Active; concentration at 24 h [7]: 100 nM; IP [8]: 0.4 nM; Activity [9]: Active; Ratio [10]: 1.9; Ratio [11]: 2.3; Kp [12]: 9; Activity [13]: Active
COCCN(C[C@H]1C[C@@H]1C)c1cc(-c2nnc([C@](C)(N)Cc3ccnc(OC)c3)o2)c(Cl)c(N(C)S(C)(=O)=O)n1 | – | 9900 | –
COCCN(C[C@H]1C[C@@H]1C)c1cc(-c2nnc([C@](C)(N)Cc3ccc(Cl)cc3)o2)c(Cl)c(N(C)S(C)(=O)=O)n1 | 320 | 4 | –
COCCN(C[C@H]1C[C@@H]1C)c1cc(-c2nnc([C@](C)(N)Cc3ccc(OC)cc3)o2)c(Cl)c(N(C)S(C)(=O)=O)n1 | 4300 | 180 | –
CCCC[C@@](C)(N)c1nnc(-c2cc(N(CCOC)C[C@H]3C[C@@H]3C)nc(N(C)S(C)(=O)=O)c2Cl)o1 | > 2200 | 1300 | –
COCCN(C[C@H]1C[C@@H]1C)c1cc(-c2nnc([C@](C)(N)Cc3ccc4c(c3)OCO4)o2)c(Cl)c(N(C)S(C)(=O)=O)n1 | 1100 | 119 | –
COCCN(C[C@H]1C[C@@H]1C)c1cc(-c2nnc([C@](C)(N)Cc3ccccc3OC)o2)c(Cl)c(N(C)S(C)(=O)=O)n1 | – | 3500 | –
COCCN(C[C@H]1C[C@@H]1C)c1cc(-c2nnc([C@](C)(N)Cc3cccc(Cl)c3)o2)c(Cl)c(N(C)S(C)(=O)=O)n1 | 4320 | 65 | –
COCCN(C[C@H]1C[C@@H]1C)c1cc(-c2nnc([C@](C)(N)Cc3ccc(OC)nc3)o2)c(Cl)c(N(C)S(C)(=O)=O)n1 | – | 1400 | –
COCCN(C[C@H]1C[C@@H]1C)c1cc(-c2nnc([C@](C)(N)Cc3cccc(OC)c3)o2)c(Cl)c(N(C)S(C)(=O)=O)n1 | – | 1500 | –

More lines, main results first:

IP [1] [nM] | IP [2] [nM] | SMILES | other results
304 | 17 | COCCN(C[C@H]1C[C@@H]1C)c1cc(-c2nnc([C@](C)(N)Cc3cccc(F)c3)o2)c(Cl)c(N(C)S(C)(=O)=O)n1 | –
– | 49000 | COCCN(C[C@H]1C[C@@H]1C)c1cc(-c2nnc([C@](C)(N)Cc3ncco3)o2)c(Cl)c(N(C)S(C)(=O)=O)n1 | –
3190 | 375 | COCCN(C[C@H]1C[C@@H]1C)c1cc(-c2nnc([C@](C)(N)Cc3ccco3)o2)c(Cl)c(N(C)S(C)(=O)=O)n1 | –
– | > 600000 | COCCN(C[C@H]1C[C@@H]1C)c1cc(-c2nnc([C@](C)(N)Cc3ccc(Br)cc3Br)o2)c(Cl)c(N(C)S(C)(=O)=O)n1 | –
> 6700 | 340 | COCCN(C[C@H]1C[C@@H]1C)c1cc(-c2nnc([C@](C)(N)Cc3ccccc3Cl)o2)c(Cl)c(N(C)S(C)(=O)=O)n1 | –
– | 29000 | COCCN(C[C@H]1C[C@@H]1C)c1cc(-c2nnc([C@](C)(N)Cc3cc(Br)c(F)cc3Br)o2)c(Cl)c(N(C)S(C)(=O)=O)n1 | –
195 | 15 | COCCN(C[C@H]1C[C@@H]1C)c1cc(-c2nnc([C@](C)(N)Cc3ccccc3F)o2)c(Cl)c(N(C)S(C)(=O)=O)n1 | –
15 | 2 | COCCN(C[C@H]1C[C@@H]1C)c1cc(-c2nnc([C@](C)(N)Cc3ccc(F)cc3)o2)c(Cl)c(N(C)S(C)(=O)=O)n1 | Activity [14]: Active; concentration at 4 h [5]: 2340 nM; concentration at 24 h [7]: 30 nM; Ratio [10]: 1.1; Ratio [11]: 1.9; Cp [15]: BLD; Activity [16]: Active; Activity [17]: Active; concentration at 4 h [18]: 1310 nM
